Source: PubChem BioAssay
NadD block = blocks S. aureus nicotinate mononucleotide adenylyltransferase; inhibition, % at 20 µM; AID 602399; purified NadD enzyme, colorimetric absorbance read-out; hit rate 0.78% among 360,000; in the data active = inhibition above about 26%
SUMO1 PPI mod = modulators of human SUMO1-mediated protein-protein interactions; inhibition, % at 20 µM; P63165; hit rate 0.33% among 360,000; SUMO1 binding to a labelled peptide, TR-FRET, 1 h; in the data active = inhibition above about 37%
Target sequence (P63165 whole entry, looked up): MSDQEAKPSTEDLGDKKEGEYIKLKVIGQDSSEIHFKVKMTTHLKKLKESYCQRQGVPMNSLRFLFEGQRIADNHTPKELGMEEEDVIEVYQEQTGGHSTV
DNMT1 block = blocks human DNA methyltransferase DNMT1 | P26358 | hit rate 0.83% among 360,000 | DNMT1 molecular beacon, Hinp1I cleavage, fluorescence | inhibition (reported as % activation of signal), % at 10 µM; in the data active = inhibition above about 50%
STEP inh = inhibitors of human striatal-enriched phosphatase STEP. P54829. recombinant STEP, OMFP fluorogenic substrate, fluorescence. inhibition, % at 20 µM. hit rate 0.25% among 360,000;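 active = inhibition at 20 µM, scaled per plate between control wells, above about 37%, limit read from the data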;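 note: 0% = DMSO with enzyme and substrate and 100% = substrate only without enzyme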
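System: STEP (striatal-enriched tyrosine phosphatase) enzyme, cell-free; medium: Bis-Tris pH 6.0 buffer with DTT, detergent; dosing: 20 µM, 1% DMSO; times: reaction 20 min, ambient temperature; detection: fluorescence, 480/540 nm; read-out basis: normalized % inhibition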
Scp1 inh = inhibitors of human Scp-1 phosphatase | Q9GZU7 | Recombinant Scp1, phosphopeptide, malachite green phosphate absorbance | inhibition, % at 20 µM | hit rate 0.88% among 340,000;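 active = inhibition above about 50% at 20 µM, limit read from the data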;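 note: plate controls were DMSO wells with enzyme for no effect and wells lacking enzyme for full effect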
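Test system: SCP-1 catalytic domain; Buffer or medium: Acidic Tris acetate buffer with magnesium and detergent; Also added: Phosphorylated 17-residue peptide substrate; Compound: single 20 µM dose, 1% DMSO; Schedule: enzyme reaction 45 min at room temperature, colour 5 min, stabilisation 30 min; Signal: Phosphate-binding colour reagent, absorbance read at 630 nm.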
LMPTP block = blocks human LMPTP phosphatase; recombinant LMPTP-A, OMFP fluorogenic substrate, fluorescence intensity; inhibition, % at 20 µM; hit rate 0.22% among 360,000;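 active = compounds that cut the enzyme signal by at least half of the control window in the single-dose screen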;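 note: plate controls were DMSO wells with enzyme plus substrate for no effect and substrate without enzyme for full effect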
Target sequence (P24666 whole entry, looked up): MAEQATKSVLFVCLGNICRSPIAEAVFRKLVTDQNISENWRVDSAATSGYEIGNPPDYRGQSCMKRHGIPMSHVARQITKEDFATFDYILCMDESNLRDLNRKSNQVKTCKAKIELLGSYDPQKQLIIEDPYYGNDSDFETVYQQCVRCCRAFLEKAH
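material = LMPTP-A | quantity = 0.625 nM enzyme | reagent = OMFP substrate, 400 µM final | buffer or medium = Bis-Tris pH 6.0, DTT, detergent | detection = endpoint fluorescence intensity from OMFP dephosphorylation | dosing = single 20 µM dose | read-out basis = % inhibition relative to no-enzyme and uninhibited control wells | control set = no-enzyme and uninhibited controls | timing = 50 min at room temperature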
DNMT1 inh conf = confirmation of human DNMT1 inhibitors; shares compounds with DNMT1 block; DNMT1 molecular beacon HinP1I cleavage, fluorescence; inhibition, % at 10 µM; hit rate 8% among 2,300;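 active = average inhibition of at least 30% in the single-concentration confirmation test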
Beacon interf = counter-screen for DNMT1 inhibitors: spectral interference; hit rate 1% among 2,300; activation (fluorescence interference), % at 10 µM; AID 602387; shares compounds with DNMT1 block; DNMT1 molecular beacon spectral interference counterscreen, fluorescence 485/520;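 active = activation of at least 30% at 10 µM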;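 note: DNMT1 catalytic domain with a HinP1I cleavage step and a FAM/dabcyl DNA beacon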
NadD inh conf = confirmation of Staphylococcus aureus NadD inhibitors | shares compounds with NadD block | purified S. aureus NadD, colorimetric enzyme assay | inhibition, % at 20 µM | hit rate 13% among 2,000 | AID 624309; in the data active = inhibition mostly above about 42%, no sharp cut-off; inactive = mostly below about 42%
Numbers without * were called inactive. Most compounds without a hit are left out; they make up all but 2.4% or so of the library.

For O=C(/C=C/c1ccco1)N1CCC(Cc2ccccc2)CC1 the results were NadD block 34*, SUMO1 PPI mod 1, DNMT1 block 87*, STEP inh 1, Scp1 inh 17, LMPTP block 4, DNMT1 inh conf 7, Beacon interf -2 and NadD inh conf 21.
Screening Cc1c(C(=O)N2CCNCC2)oc2ccccc12 returned NadD block -6, SUMO1 PPI mod -4, DNMT1 block 2, STEP inh -2, Scp1 inh -12 and LMPTP block -2.
Screening CC(=O)c1ccc(NC(=O)COC(=O)C2C3CC4OC(=O)C2C4C3)cc1 (stereo unspecified) returned NadD block -3, SUMO1 PPI mod -6, DNMT1 block 1, STEP inh -1, Scp1 inh 6 and LMPTP block -1.
`Cc1ccccc1-n1c(C)cc(/C=C2/C(=N)N3C(c4ccccc4)=CSC3=NC2=O)c1C` gave NadD block 22, SUMO1 PPI mod -1, DNMT1 block -11, STEP inh 4, Scp1 inh -8 and LMPTP block 2.
`O=[N+]([O-])c1ccc(/C=N/Nc2nc(N3CCCCCC3)nc(N3CCCCCC3)n2)o1` gave NadD block 65*, SUMO1 PPI mod -6, DNMT1 block 66*, STEP inh 2, Scp1 inh 12, LMPTP block 4, DNMT1 inh conf 0, Beacon interf 1 and NadD inh conf 18.
Screening COC(=O)Cn1c(=NC(=O)c2sc3ccccc3c2Cl)sc2cc(S(N)(=O)=O)ccc21 returned NadD block 37*, SUMO1 PPI mod -5, DNMT1 block 66*, STEP inh 4, Scp1 inh 1, LMPTP block 33, DNMT1 inh conf 3, Beacon interf -10 and NadD inh conf 7.
Cc1cccc(NC(=O)CSCC(=O)Nc2cc(C(F)(F)F)ccc2N2CCOCC2)c1 was read as NadD block -6, SUMO1 PPI mod -4, DNMT1 block -2, STEP inh -1 and LMPTP block 2.
Cc1ccc(CNC(=O)CC(C)S(=O)(=O)c2cc3c(cc2C)NC(=O)CO3)cc1 (stereo unspecified) was read as NadD block -6, SUMO1 PPI mod 1, DNMT1 block 1, STEP inh -1, Scp1 inh -8 and LMPTP block -2.
O=C1CC(c2ccco2)CC(O)=C1C=NCC1CCNCC1 (stereo unspecified) was read as NadD block 34*, SUMO1 PPI mod 49*, DNMT1 block 67*, STEP inh 0, Scp1 inh -5, LMPTP block 0, DNMT1 inh conf 1, Beacon interf 5 and NadD inh conf 6.
`Cc1ccc2nc(NC(=O)C3CCN(S(=O)(=O)c4cc([N+](=O)[O-])ccc4Cl)CC3)sc2c1` gave NadD block 31*, SUMO1 PPI mod 3, DNMT1 block 60*, STEP inh 0, Scp1 inh 64*, LMPTP block 4, DNMT1 inh conf 2, Beacon interf -3 and NadD inh conf 0.
Screening Cc1ccc(NC(=O)CN2CCN(C(=O)c3ccco3)CC2)cc1S(=O)(=O)N(C)C returned NadD block 1, SUMO1 PPI mod 5, DNMT1 block 2, STEP inh -3, Scp1 inh -9 and LMPTP block -3.
